Laboratory results: ChEMBL document CHEMBL3045489, “Synthesis, fungicidal activity, and QSAR of a series of 2-dichlorophenyl-3-triazolylpropyl ethers” (J Agric Food Chem, 2000)
In brackets after ≈: the same amount, converted by molar mass. Activity calls are given as the source filed them. The rule behind the calls is not given here.

How the values were obtained:
[1] = target: T1, Lanosterol 14-alpha demethylase (Mycosarcoma maydis, UniProt P49602); experiment: Inhibition of 14alpha-demethylase Ustilago maydis ATCC 14826 assessed as reduction in 14alpha-methylfecosterol; details: read-out: I50 (converted)
T1 sequence (P49602 whole entry): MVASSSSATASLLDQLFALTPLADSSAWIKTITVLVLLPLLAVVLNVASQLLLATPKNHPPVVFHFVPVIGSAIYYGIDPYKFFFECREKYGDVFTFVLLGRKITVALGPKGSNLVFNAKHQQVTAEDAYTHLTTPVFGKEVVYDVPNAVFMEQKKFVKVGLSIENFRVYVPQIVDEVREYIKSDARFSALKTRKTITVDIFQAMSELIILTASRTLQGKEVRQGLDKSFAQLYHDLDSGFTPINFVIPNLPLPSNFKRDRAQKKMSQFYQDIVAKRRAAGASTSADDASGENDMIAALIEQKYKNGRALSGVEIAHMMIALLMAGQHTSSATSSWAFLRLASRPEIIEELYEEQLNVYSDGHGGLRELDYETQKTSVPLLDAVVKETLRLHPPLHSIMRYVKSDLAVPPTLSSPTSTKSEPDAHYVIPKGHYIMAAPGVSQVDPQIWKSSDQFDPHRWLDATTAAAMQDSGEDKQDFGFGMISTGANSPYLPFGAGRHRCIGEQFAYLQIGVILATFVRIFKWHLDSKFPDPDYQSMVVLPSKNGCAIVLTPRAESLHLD
Summary of the method: (§1)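 Actively growing broth cultures of U. maydis ATCC 14826 were incubated 18 h with increasing compound concentrations. Sterols were then extracted and analysed, and 14α-demethyl and 14α-methyl sterols quantified.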

[2] = target: T2, Lanosterol 14-alpha demethylase (Mycosarcoma maydis) (UniProt P49602); experiment: Inhibition of 14alpha-demethylase Ustilago maydis ATCC 14826 assessed as reduction in 14alpha-methylfecosterol at 20 mg/ml (reference value: 0.4%); set-up: scale not given: the % may be the effect or the level left; summary of the method: as §1
T2 sequence (whole entry): T1 sequence (P49602 whole entry)

[3] = target: T2, Lanosterol 14-alpha demethylase (Mycosarcoma maydis); experiment: Inhibition of 14alpha-demethylase Ustilago maydis ATCC 14826 assessed as reduction in ergosterol at 20 mg/ml (reference value: 61%); set-up: scale not given: the % may be the effect or the level left; summary of the method: as §1
[4] = target: T2, Lanosterol 14-alpha demethylase (Mycosarcoma maydis); experiment: Inhibition of 14alpha-demethylase Ustilago maydis ATCC 14826 assessed as reduction in obtusifoliol at 20 mg/ml (reference value: 0.7%); set-up: scale not given: the % may be the effect or the level left; summary of the method: as §1
[5] = target: T2, Lanosterol 14-alpha demethylase (Mycosarcoma maydis); experiment: Inhibition of 14alpha-demethylase Ustilago maydis ATCC 14826 assessed as reduction in eburicol at 20 mg/ml (reference value: 3.4%); set-up: scale not given: the % may be the effect or the level left; summary of the method: as §1
Ustilago maydis [6] = experiment: Antifungal activity against Ustilago maydis assessed as inhibition of radial growth on potato dextrose; assay type: functional, organism-based; details: Mycosarcoma maydis
Pyrenophora teres = experiment: Antifungal activity against Pyrenophora teres assessed as inhibition of radial growth on potato dextrose; assay type: functional, organism-based
Bipolaris maydis = experiment: Antifungal activity against Cochliobolus heterostrophus assessed as inhibition of radial growth on potato dextrose; assay type: functional, organism-based
Summary of the method: (§2)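 Radial growth inhibition on potato dextrose or Czapek agar across 100-0.1 mg L-1. ED50 calculated for each compound.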

Oculimacula yallundae = experiment: Antifungal activity against Oculimacula yallundae assessed as inhibition of radial growth on potato dextrose; assay type: functional, organism-based; summary of the method: as §2
Fusarium graminearum = experiment: Antifungal activity against Fusarium graminearum assessed as inhibition of radial growth on potato dextrose; assay type: functional, organism-based; summary of the method: as §2
Cercospora beticola = experiment: Antifungal activity against Cercospora beticola assessed as inhibition of radial growth on potato dextrose; assay type: functional, organism-based; summary of the method: as §2
Botrytis cinerea = experiment: Antifungal activity against Botryotinia fuckelianaassessed as inhibition of radial growth on potato dextrose; assay type: functional, organism-based; summary of the method: as §2
Podosphaera fuliginea [7] = experiment: Fungicidal activity against Podosphaera fuliginea inoculated in […] placed in growth room after 24 hr incubation assessed as direct protection after 6 to 10 days; assay type: functional
Uromyces appendiculatus [8] = experiment: Fungicidal activity against Uromyces appendiculatus inoculated in Phaseolus vulgaris placed in growth room after 24 hr incubation assessed as disease cure after 24 hr of inoculation; assay type: functional
Summary of the method: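 Bean rust curative test with the same plants, spray formulation (acetone/water 1:4 with Tween 20), 100 to 0.001 mg L-1 range and U. appendiculatus inoculum (1 × 10^5 spores mL-1). Compound applied 24 h after inoculation. Read-out expressed as MIC.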

Uromyces appendiculatus [9] = experiment: Fungicidal activity against Uromyces appendiculatus inoculated in Phaseolus vulgaris placed in growth room after 24 hr incubation assessed as direct protection after 6 to 10 days; assay type: functional
Summary of the method: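 Bean plants grown at 22 ± 1 °C, 80 ± 10% RH. Compound in acetone/water (1:4 v/v) with Tween 20 (0.4 mg mL-1) was sprayed on leaves until moist at 100 to 0.001 mg L-1. One day later leaves were inoculated with U. appendiculatus uredospores (1 × 10^5 spores mL-1), held 24 h at 22 ± 2 °C and 100% RH, then moved to the growth room. Scored at 6, 8 and 10 days as MIC.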

Ustilago maydis [10] = experiment: Antifungal activity against Ustilago maydis sporidia assessed as swollen, multicellular and branched sporidia at 0.25 to 50 mg/ml measured after 18 hr by light microscopy; assay type: functional, organism-based; details: Mycosarcoma maydis
Summary of the method: (§3)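 U. maydis sporidia grown in Coursen and Sisler broth and treated at 0.25 to 50 mg mL-1 for 18 h. Cell morphology and division examined by interference contrast (Nomarski) and fluorescence microscopy.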

Podosphaera fuliginea [11] = experiment: Fungicidal activity against Podosphaera fuliginea inoculated in […] placed in growth room after 24 hr incubation assessed as disease cure after 24 hr of inoculation; assay type: functional
Ustilago maydis [12] = experiment: Antifungal activity against Ustilago maydis sporidia assessed as cell division at 0.25 to 50 mg/ml by light microscopy; assay type: functional, organism-based; details: Mycosarcoma maydis; summary of the method: as §3

SMILES	IC50 [1]	Activity [2]	Activity [3]	Activity [4]	Activity [5]	EC50 (Ustilago maydis [6])	EC50 (Pyrenophora teres)	EC50 (Bipolaris maydis)	EC50 (Oculimacula yallundae)	EC50 (Fusarium graminearum)	EC50 (Cercospora beticola)	EC50 (Botrytis cinerea)	MIC (Podosphaera fuliginea [7])	MIC (Uromyces appendiculatus [8])	MIC (Uromyces appendiculatus [9])	Activity (Ustilago maydis [10])	MIC (Podosphaera fuliginea [11])	Activity (Ustilago maydis [12])
C=CCOCC(Cn1cncn1)c1ccc(Cl)cc1Cl (racemic)	1.73 µM	8.8%	5.1%	20.6%	61.1%	0.22 µg/mL (≈ 0.705 µM)	1.4 µg/mL (≈ 4.48 µM)	0.16 µg/mL (≈ 0.512 µM)	0.29 µg/mL (≈ 0.929 µM)	8.5 µg/mL (≈ 27.2 µM)	0.21 µg/mL (≈ 0.673 µM)	1.5 µg/mL (≈ 4.8 µM)	30 µg/mL (≈ 96.1 µM)	28 µg/mL (≈ 89.7 µM)	200 µg/mL (≈ 641 µM)	–	–	–
FC(F)C(F)(F)OCC(Cn1cncn1)c1ccc(Cl)cc1Cl (stereo not drawn) [TETRACONAZOLE]	–	–	–	–	–	0.25 µg/mL (≈ 0.672 µM)	0.4 µg/mL (≈ 1.07 µM)	< 0.1 µg/mL	0.45 µg/mL (≈ 1.21 µM)	4 µg/mL (≈ 10.7 µM)	0.12 µg/mL (≈ 0.322 µM)	1.2 µg/mL (≈ 3.22 µM)	0.05 µg/mL (≈ 0.134 µM)	25 µg/mL (≈ 67.2 µM)	25 µg/mL (≈ 67.2 µM)	Active	0.9 µg/mL (≈ 2.42 µM)	Active
